In ChEMBL document CHEMBL1143764, “Cyclic and dimeric gluten peptide analogues inhibiting DQ2-mediated antigen presentation in celiac disease” (Bioorg Med Chem, 2007):
Calls of active or inactive are those of the source. The rule behind the calls is not given here. *1 amine or outer side, *2 acyl side, *3 side chain or, on linkers, in order; H or OH if unused. Where a SMILES comes first, the peptide text is derived from it. Bridges are numbered along the chain shown (N, C = ends). Side-chain parts run from the residue outwards. [ ]: non-standard residue; d: D form. The star is where a group is joined. N(prolylmethyl)Phe = O=C(CN([C@@H](Cc1ccccc1)C(=O)[*:2])[*:1])[C@@H]1CCCN1[*:3]; X1 = O=C(CCCOCCOCCOCCOCCOCCC(=O)NCCOCCOCC(=O)[*:1])NCCOCCOCC(=O)[*:2]; X2 = O=C(CCOCCOCCOCCOCCOCCOCCOCCOCCOCCOCCOCCC(=O)[*:2])[*:1]; 5FAM = O=C1OC2(c3ccc(O)cc3Oc3cc(O)ccc32)c2ccc(C(=O)*)cc21; X3 = O=C(CCOCCOCCOCCOCCOCCOCCOCCC(=O)[*:2])[*:1]

Legend:
T-cell = assay: Inhibition of P28 TCL2 T cell proliferation assessed as incorporation of [3H]-thymidine in presence of 10 uM antigen peptide; assay type: functional, cell-based; settings: Homo sapiens
In short: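 HLA-DR3/DQ2 homozygous EBV B-lymphoblastoid cells (VAVY or CD114), fixed with 1% paraformaldehyde or 0.05% glutaraldehyde, peptide-loaded overnight at 2×10^6 cells/ml. Next day at 1×10^6/ml, duplicates, mixed with equal volume of P28 TCL2 T cells; 37°C, 5% CO2, 48 h. [3H]thymidine added, further 12–16 h, scintillation counting.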

[1] = Binding affinity to DQ2; parameters: species or system Homo sapiens
In short: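 Competition binding: 125I-labeled indicator peptide (30,000 cpm; 1–5 nM) plus graded unlabeled peptide incubated overnight with 70–200 nM DQ2 at 37°C, pH 5.2, with protease inhibitor cocktail. Bound separated from free on Sephadex G-50 spin columns; radioactivity counted; IC50 as competitor level halving indicator binding, from three 3-fold titration experiments.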

Homo sapiens = organism: Homo sapiens; assay: Binding affinity to recombinant DQ2 at pH 7.3 by fluorescent-conjugated peptide exchange assay
In short: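 Recombinant soluble DQ2 with N-terminally fused gliadin epitope, cleaved with ~2% w/w thrombin in PBS pH 7.3, 0°C, 2 h. 4.7 μM DQ2 with 0.185 μM fluorescein-labeled peptide (25:1), 37°C, 5 h, final pH 7.3. HPSEC with fluorescence (ex 495/em 520 nm); bound peptide as percent of total; mean of two experiments.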

For `CC(=O)N[C@H]1CCCCNC(=O)CCOCCOCCOCCOCCOCCOCCOCCC(=O)NCCCC[C@@H](C(=O)N[C@@H](CCC(=O)O)C(=O)N[C@@H](CC(C)C)C(=O)N2CCC[C@H]2C(=O)N[C@@H](Cc2ccc(O)cc2)C(=O)O)NC(=O)[C@H](CCC(=O)O)NC(=O)[C@@H]2CCCN2C(=O)[C@H](Cc2ccccc2)NC(=O)[C@@H]2CCCN2C(=O)[C@H](CCC(N)=O)NC1=O` (Ac-KQPFPEKELPY-OH; linker 1-7 via X3), the Activity (T-cell) was “Dose-dependent effect” and the IC50 [1] was 600 nM.
For `CC(C)C[C@H](NC(=O)c1ccc2c(c1)C(=O)OC21c2ccc(O)cc2Oc2cc(O)ccc21)C(=O)N[C@@H](CCC(=O)O)C(=O)N[C@@H](CC(C)C)C(=O)N[C@@H](CCC(N)=O)C(=O)N1CCC[C@H]1C(=O)CN[C@@H](Cc1ccccc1)C(=O)N1CCC[C@H]1C(=O)N[C@@H](CCC(=O)O)C(=O)N1CCC[C@H]1C(=O)N[C@@H](CCC(=O)O)C(=O)N[C@H]1CCCCNC(=O)CCOCCOCCOCCOCCOCCC(=O)CNCCCC[C@@H](C(=O)N2CCC[C@H]2C(=O)N[C@@H](Cc2ccc(O)cc2)C(=O)O)NC(=O)[C@H](CCC(=O)O)NC(=O)[C@@H]2CCCN2C(=O)[C@H](CCC(=O)O)NC(=O)[C@@H]2CCCN2C(=O)[C@H](Cc2ccc(O)cc2)NC(=O)[C@@H]2CCCN2C1=O`, the Activity (Homo sapiens) was “Active”, the Activity (T-cell) was “Dose-dependent effect” and the IC50 [1] was 200 nM.
With `CC(C)C[C@H](NC(=O)c1ccc2c(c1)C(=O)OC21c2ccc(O)cc2Oc2cc(O)ccc21)C(=O)N[C@@H](CCC(=O)O)C(=O)N[C@@H](CC(C)C)C(=O)N[C@@H](CCC(N)=O)C(=O)N1CCC[C@H]1C(=O)CN[C@@H](Cc1ccccc1)C(=O)N1CCC[C@H]1C(=O)N[C@@H](CCC(=O)O)C(=O)N1CCC[C@H]1C(=O)N[C@@H](CCC(=O)O)C(=O)N[C@H]1CCCCNC(=O)COCCOCCNC(=O)CCOCCOCCOCCOCCOCCCC(=O)NCCOCCOCC(=O)NCCCC[C@@H](C(=O)N2CCC[C@H]2C(=O)N[C@@H](Cc2ccc(O)cc2)C(=O)O)NC(=O)[C@H](CCC(=O)O)NC(=O)[C@@H]2CCCN2C(=O)[C@H](CCC(=O)O)NC(=O)[C@@H]2CCCN2C(=O)[C@H](Cc2ccc(O)cc2)NC(=O)[C@@H]2CCCN2C1=O` (H-[N(prolylmethyl)Phe]([Gln-Leu-Glu-Leu-5FAM])PEPEKPYPEPEKPY-OH; linker 6-13 via X1) the Activity (Homo sapiens) was “Active”, the Activity (T-cell) was “Dose-dependent effect” and the IC50 [1] was 300 nM.
For `CC(C)C[C@@H]1NC(=O)CNC(=O)CNC(=O)[C@H](N)CSSC[C@H](C(=O)O)NC(=O)CNC(=O)CNC(=O)[C@H](Cc2ccc(O)cc2)NC(=O)[C@@H]2CCCN2C(=O)[C@H](CC(C)C)NC(=O)[C@H](CCC(=O)O)NC(=O)[C@@H]2CCCN2C(=O)[C@H](CCC(N)=O)NC(=O)[C@@H]2CCCN2C(=O)[C@H](Cc2ccccc2)NC(=O)[C@@H]2CCCN2C(=O)[C@H](CCC(N)=O)NC1=O`, the Activity (T-cell) was “Dose-dependent effect” and the IC50 [1] was 2000 nM.
For `CC(C)C[C@@H]1NC(=O)CNC(=O)CNC(=O)CNC(=O)CNC(=O)CNC(=O)CNC(=O)[C@H](N)CSSC[C@H](C(=O)O)NC(=O)CNC(=O)CNC(=O)[C@H](Cc2ccc(O)cc2)NC(=O)[C@H]2CCCN2C(=O)[C@H](CC(C)C)NC(=O)[C@H](CCC(=O)O)NC(=O)[C@@H]2CCCN2C(=O)[C@H](CCC(N)=O)NC(=O)[C@@H]2CCCN2C(=O)[C@H](Cc2ccccc2)NC(=O)[C@@H]2CCCN2C(=O)[C@H](CCC(N)=O)NC1=O`, the Activity (T-cell) was “Dose-dependent effect” and the IC50 [1] was 4200 nM.
For `CC(C)C[C@@H]1NC(=O)CNC(=O)CNC(=O)CNC(=O)CNC(=O)[C@H](N)CSSC[C@H](C(=O)O)NC(=O)CNC(=O)CNC(=O)[C@H](Cc2ccc(O)cc2)NC(=O)[C@@H]2CCCN2C(=O)[C@H](CC(C)C)NC(=O)[C@H](CCC(=O)O)NC(=O)[C@@H]2CCCN2C(=O)[C@H](CCC(N)=O)NC(=O)[C@@H]2CCCN2C(=O)[C@H](Cc2ccccc2)NC(=O)[C@@H]2CCCN2C(=O)[C@H](CCC(N)=O)NC1=O`, the Activity (T-cell) was “Dose-dependent effect” and the IC50 [1] was 3100 nM.
In the case of `CC(=O)N[C@H]1CCCCNC(=O)CCOCCOCCOCCOCCOCCOCCOCCOCCOCCOCCOCCC(=O)NCCCC[C@@H](C(=O)N[C@@H](CCC(=O)O)C(=O)N[C@@H](CC(C)C)C(=O)N2CCC[C@H]2C(=O)N[C@@H](Cc2ccc(O)cc2)C(=O)O)NC(=O)[C@H](CCC(=O)O)NC(=O)[C@@H]2CCCN2C(=O)[C@H](Cc2ccccc2)NC(=O)[C@@H]2CCCN2C(=O)[C@H](CCC(N)=O)NC1=O` (Ac-KQPFPEKELPY-OH; linker 1-7 via X2), the Activity (T-cell) is reported as “Dose-dependent effect” and the IC50 [1] is reported as 800 nM.
